Consider five compounds from paper PMC10938134 (International Journal for Parasitology: Drugs and Drug …, 2024).

The test system of test [1] is bloodstream stage of Trypanosoma brucei brucei. The experiment in a line: Viability assay for T. brucei brucei. The class given is cell-based. The following applies: 24 h.
Test [2] deals with redox biosensor hGrx1-roGFP2 in bloodstream T. b. brucei. Kind of test: Redox reporter assay for T. brucei brucei. Format: cell-based, Trypanosoma brucei brucei. The following applies: compound at its EC50 for 1 h; p < 0.001 compared to DMSO-treated parasites. In a few lines:
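Exponential-phase bloodstream parasites expressing the redox biosensor were exposed for 1 h to the test compound, with 1% v/v DMSO as vehicle and untreated cells as minimum. Diamide at 500 μM for 20 min gave maximum oxidation. Samples were then incubated for 20 min with 1 mM DTT. Flow cytometry gave % biosensor oxidation relative to these maximum and minimum conditions.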
A general note: Reporter assays use an easily measured gene product as a stand-in for the process of interest.

[3] abbreviates: Trypanosoma brucei, bloodstream parasites, 24 h incubation, compounds tested at 5 μM.

Structures are written as SMILES. Where only a bound is given, the exact number is not on record here.

For orientation: EC50 means the concentration giving half of the maximal effect. Read a high EC50 as weaker potency. Consider `N=C(N)c1ccc(N=NNc2ccc(C(=N)N)cc2)cc1` [Ber, Berenil, reference compound], for which the EC50 in test [1] (bloodstream T. b. brucei, concentration-response curves) stood at 0.43 ± 0.07 µM.

For orientation: viability means a read-out of living cells in per cent, often relative to untreated cells. Consider `OC[C@H]1O[C@@H]([Se]Cc2ccc3ccccc3n2)[C@H](O)[C@@H](O)[C@@H]1O` [compound 11, Quinolin-2-ylmethyl 1-seleno-β-D-glucopyranoside], for which, in test [1] (Trypanosoma brucei), the EC50 is around 5 µM and the viability at 5 µM was found to be 57.5 ± 3.8%. Turning to `CC(=O)OC[C@H]1O[C@@H]([Se]Cc2ccc3ccccc3n2)[C@H](OC(C)=O)[C@@H](OC(C)=O)[C@@H]1OC(C)=O` [compound 12, Quinolin-2-ylmethyl 2,3,4,6-tetra-O-acetyl-1-seleno-β-D-glucopyranoside], the “significant oxidation of the redox biosensor (in words)” value in test [2] is listed as “Except for the quinolino Se-glycoside 12”.

`COc1ccc2c(C[Se][C@@H]3O[C@H](CO)[C@@H](O)[C@H](O)[C@H]3O)cc(=O)oc2c1` [compound 13, 7-Methoxycoumarin-4-ylmethyl 1-seleno-β-D-glucopyranoside] had a viability at 5 µM in test [1] (setting [3]) of 57.3 ± 0.4%. In test [1] (setting [3]), `COc1ccc2c(C[Se][C@@H]3O[C@H](CO)[C@H](O)[C@H](O)[C@H]3O)cc(=O)oc2c1` [compound 14, 7-Methoxycoumarin-4-ylmethyl 1-seleno-β-D-galactopyranoside] came in with a viability at 5 µM of at most 50%.
